ChEMBL document CHEMBL1124461, “Aromatic dienoyl tetramic acids. Novel antibacterial agents with activity against anaerobes and staphylococci” (J Med Chem, 1989)
Values after ≈ are worked out from the molar mass of the structure shown.

Experiments:
[1] = test system: Bacteroides fragilis; assay: Minimum inhibitory concentration against Bacteroides fragilis ATCC 25285; assay type: functional
In short: (§1)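 Anaerobic MICs by 2-fold dilution in Wilkens-Chalgren broth, reported in micrograms/milliliter.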

[2] = test system: Bacteroides thetaiotaomicron; assay: Minimum inhibitory concentration against Bacteroides thetaiotaomicron ATCC 29741; assay type: functional; in short: as §1
[3] = test system: Clostridioides difficile; assay: Minimum inhibitory concentration against Clostridium difficile ATCC 9689; assay type: functional; in short: as §1
[4] = test system: Clostridium perfringens; assay: Minimum inhibitory concentration against Clostridium perfringens ATCC 13124; assay type: functional
In short: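 Anaerobic MIC by 2-fold dilution in Wilkens-Chalgren broth; values in µg/mL.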

[5] = target: DNA-directed RNA polymerase subunit beta (Escherichia coli K-12) (UniProt P0A8V2); assay: Percent inhibition at a concentration of 100 ug/mL of RNA polymerase isolated from Escherichia coli K12 (Sigma)
[6] = test system: Escherichia coli; assay: Minimum inhibitory concentration (MIC) against the cell line Escherichia coli H560; assay type: functional
In short: (§2)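 Aerobic MICs by 2-fold dilution on brain–heart infusion agar, reported in micrograms/milliliter.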

[7] = test system: Escherichia coli; assay: Minimum inhibitory concentration (MIC) against the cell line Escherichia coli juhl; assay type: functional; in short: as §2
[8] = test system: Micrococcus luteus; assay: Minimum inhibitory concentration (MIC) against the cell line Micrococcus luteus ATCC 4698; assay type: functional; in short: as §2
[9] = test system: Pseudomonas aeruginosa; assay: Minimum inhibitory concentration (MIC) against the cell line Pseudomonas aeruginosa A5007; assay type: functional; in short: as §2
[10] = test system: Streptococcus equinus; assay: Minimum inhibitory concentration (MIC) against the cell line Streptococcus bovis A5169; assay type: functional; in short: as §2
[11] = test system: Staphylococcus aureus; assay: Minimum inhibitory concentration (MIC) against the cell line Staphylococcus aureus A5177; assay type: functional; in short: as §2
[12] = test system: Staphylococcus aureus; assay: Minimum inhibitory concentration (MIC) against the cell line Staphylococcus aureus ATCC 6538P; assay type: functional; in short: as §2
[13] = test system: Staphylococcus aureus; assay: Minimum inhibitory concentration (MIC) against the cell line Staphylococcus aureus CMX 686B; assay type: functional; in short: as §2
[14] = test system: Staphylococcus aureus; assay: Minimum inhibitory concentration (MIC) against the cell line Staphylococcus aureus 45; assay type: functional; in short: as §2
[15] = test system: Streptococcus pyogenes; assay: Minimum inhibitory concentration (MIC) against the cell line Streptococcus pyogenes EES61; assay type: functional; in short: as §2
[16] = test system: Staphylococcus epidermidis; assay: Minimum inhibitory concentration (MIC) against the strain Staphylococcus epidermidis 3519

Chain of DNA-directed RNA polymerase subunit beta (Escherichia coli K-12) (P0A8V2 whole entry, looked up): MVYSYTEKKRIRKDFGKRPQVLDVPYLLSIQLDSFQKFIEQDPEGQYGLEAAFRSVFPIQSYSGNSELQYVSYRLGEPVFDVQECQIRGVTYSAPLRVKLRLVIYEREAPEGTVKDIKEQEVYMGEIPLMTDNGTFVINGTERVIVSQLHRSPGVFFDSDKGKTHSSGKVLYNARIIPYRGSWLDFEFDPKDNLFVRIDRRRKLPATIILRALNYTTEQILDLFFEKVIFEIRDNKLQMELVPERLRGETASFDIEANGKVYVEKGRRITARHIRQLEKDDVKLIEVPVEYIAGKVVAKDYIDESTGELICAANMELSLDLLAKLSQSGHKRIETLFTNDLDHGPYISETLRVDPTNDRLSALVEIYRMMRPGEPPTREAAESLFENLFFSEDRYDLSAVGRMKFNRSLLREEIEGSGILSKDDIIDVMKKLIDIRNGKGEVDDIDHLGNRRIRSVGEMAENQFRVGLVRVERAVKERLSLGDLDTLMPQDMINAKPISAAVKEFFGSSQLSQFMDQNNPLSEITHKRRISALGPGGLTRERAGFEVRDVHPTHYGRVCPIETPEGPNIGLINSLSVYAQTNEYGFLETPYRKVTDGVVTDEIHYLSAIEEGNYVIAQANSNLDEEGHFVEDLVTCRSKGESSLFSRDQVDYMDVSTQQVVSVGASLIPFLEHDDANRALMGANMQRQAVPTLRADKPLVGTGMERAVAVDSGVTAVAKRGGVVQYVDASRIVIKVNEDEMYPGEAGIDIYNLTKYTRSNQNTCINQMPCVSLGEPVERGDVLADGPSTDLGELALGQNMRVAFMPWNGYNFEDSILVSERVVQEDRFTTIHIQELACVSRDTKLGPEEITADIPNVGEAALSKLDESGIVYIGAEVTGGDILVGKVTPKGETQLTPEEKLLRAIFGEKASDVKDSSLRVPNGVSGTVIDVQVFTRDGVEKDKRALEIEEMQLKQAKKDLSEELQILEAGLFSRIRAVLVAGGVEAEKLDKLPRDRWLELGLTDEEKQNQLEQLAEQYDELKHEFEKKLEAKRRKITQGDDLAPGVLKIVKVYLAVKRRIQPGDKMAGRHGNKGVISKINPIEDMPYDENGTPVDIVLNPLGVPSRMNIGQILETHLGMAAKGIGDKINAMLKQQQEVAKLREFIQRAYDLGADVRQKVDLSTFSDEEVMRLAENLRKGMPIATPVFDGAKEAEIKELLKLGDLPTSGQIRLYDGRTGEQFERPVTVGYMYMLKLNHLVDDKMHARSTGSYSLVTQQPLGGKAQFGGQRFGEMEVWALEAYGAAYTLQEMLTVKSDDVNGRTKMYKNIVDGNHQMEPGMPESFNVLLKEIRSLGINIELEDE

Compound	MIC [1] [µg/mL]	MIC [2] [µg/mL]	MIC [3] [µg/mL]	MIC [4] [µg/mL]	further results
CC(/C=C/C(O)=C1\C(=O)CNC1=O)=C\c1ccccc1	4 (≈ 14.9 µM)	4 (≈ 14.9 µM)	4 (≈ 14.9 µM)	8 (≈ 29.7 µM)	inhibition [5]: 4.5%
O=C(/C=C/C(Br)=C/c1ccccc1)C1=C(O)CNC1=O	8 (≈ 23.9 µM)	8 (≈ 23.9 µM)	8 (≈ 23.9 µM)	31 (≈ 92.8 µM)	inhibition [5]: 7.3%
CC(/C=C/C(=O)C1=C(O)CN(C)C1=O)=C\c1cnc2ccccc2c1	2 (≈ 5.98 µM)	4 (≈ 12 µM)	2 (≈ 5.98 µM)	2 (≈ 5.98 µM)	–
CN1CC(O)=C(C(=O)/C=C/C=C/c2ccccc2)C1=O	62 (≈ 230 µM)	62 (≈ 230 µM)	16 (≈ 59.4 µM)	125 (≈ 464 µM)	–
CCCCCC(/C=C/C(O)=C1\C(=O)CN(C)C1=O)=C\c1ccccc1	62 (≈ 183 µM)	125 (≈ 368 µM)	31 (≈ 91.3 µM)	16 (≈ 47.1 µM)	inhibition [5]: 5.6%
CC(/C=C/C(=O)C1=C(O)CN(C)C1=O)=C\CC1CCCCC1	8 (≈ 26.4 µM)	31 (≈ 102 µM)	2 (≈ 6.59 µM)	2 (≈ 6.59 µM)	–
CN1CC(O)=C(C(=O)/C=C/C(Br)=C/c2ccccc2)C1=O	16 (≈ 46 µM)	16 (≈ 46 µM)	16 (≈ 46 µM)	8 (≈ 23 µM)	–
CC(/C=C/C(=O)C1=C(O)CN(C)C1=O)=C\c1ccc(F)c2ccccc12	2 (≈ 5.69 µM)	2 (≈ 5.69 µM)	31 (≈ 88.2 µM)	62 (≈ 176 µM)	–
O=C(/C=C/C(Cl)=C/c1ccccc1)C1=C(O)CNC1=O	8 (≈ 27.6 µM)	8 (≈ 27.6 µM)	4 (≈ 13.8 µM)	4 (≈ 13.8 µM)	inhibition [5]: 3.2%
CCCCCCCCCCC/C=C(C)/C=C/C(O)=C1\C(=O)CN(C)C1=O	125 (≈ 346 µM)	125 (≈ 346 µM)	4 (≈ 11.1 µM)	31 (≈ 85.7 µM)	–
CC(/C=C/C(O)=C1\C(=O)CN(C)C1=O)=C\C(C)c1ccccc1 (stereo unspecified)	8 (≈ 25.7 µM)	16 (≈ 51.4 µM)	125 (≈ 401 µM)	125 (≈ 401 µM)	–
CC(/C=C/C(O)=C1\C(=O)CN(C)C1=O)=C\C(C)C1CCCCC1 (stereo unspecified)	8 (≈ 25.2 µM)	62 (≈ 195 µM)	2 (≈ 6.3 µM)	2 (≈ 6.3 µM)	–
CCC[C@@H]1C[C@@H](C(=O)N[C@@H]([C@H]2O[C@H](SC)[C@H](O)[C@@H](O)[C@H]2O)[C@H](C)Cl)N(C)C1 [CLINDAMYCIN]	2 (≈ 4.71 µM)	8 (≈ 18.8 µM)	1 (≈ 2.35 µM)	< 0.5	–
CO[C@H]1/C=C/O[C@@]2(C)Oc3c(C)c(O)c4c(O)c(c(/C=N/N5CCN(C)CC5)c(O)c4c3C2=O)NC(=O)/C(C)=C\C=C\[C@H](C)[C@H](O)[C@@H](C)[C@@H](O)[C@@H](C)[C@H](OC(C)=O)[C@@H]1C	–	–	–	–	inhibition [5]: 57%
CC(/C=C/C(=O)C1=C(O)CN(C)C1=O)=C\c1ccnc2ccccc12	16 (≈ 47.9 µM)	31 (≈ 92.7 µM)	8 (≈ 23.9 µM)	8 (≈ 23.9 µM)	–
CC(/C=C/C(=O)C1=C(O)CN(C)C1=O)=C\C1CCCCC1	8 (≈ 27.6 µM)	8 (≈ 27.6 µM)	4 (≈ 13.8 µM)	4 (≈ 13.8 µM)	–
COCCOCc1ccc2ccccc2c1/C=C(C)/C=C/C(O)=C1\C(=O)CN(C)C1=O	125 (≈ 297 µM)	250 (≈ 593 µM)	8 (≈ 19 µM)	125 (≈ 297 µM)	–

Compound	MIC [1] [µg/mL]	MIC [2] [µg/mL]	MIC [3] [µg/mL]	MIC [4] [µg/mL]	further results
O=C(/C=C/C=C/c1ccccc1)C1=C(O)CNC1=O	50 (≈ 196 µM)	50 (≈ 196 µM)	25 (≈ 97.9 µM)	25 (≈ 97.9 µM)	–
COc1ccc(/C=C(C)/C=C/C(O)=C2\C(=O)CN(C)C2=O)c2ccccc12	62 (≈ 171 µM)	125 (≈ 344 µM)	4 (≈ 11 µM)	2 (≈ 5.5 µM)	–
CN1CC(=O)\C(=C(O)/C=C/C=C/c2ccc(N(C)C)cc2)C1=O	125 (≈ 400 µM)	62 (≈ 198 µM)	31 (≈ 99.2 µM)	31 (≈ 99.2 µM)	–
CC(/C=C/C(=O)C1=C(O)CN(C)C1=O)=C\c1ccccn1	62 (≈ 218 µM)	125 (≈ 440 µM)	8 (≈ 28.1 µM)	31 (≈ 109 µM)	–
CC(/C=C/C(=O)C1=C(O)CN(C)C1=O)=C\C1CCc2ccccc2C1 (stereo unspecified)	125 (≈ 370 µM)	62 (≈ 184 µM)	125 (≈ 370 µM)	125 (≈ 370 µM)	–
CC(/C=C/C(=O)C1=C(O)C(C)N(C)C1=O)=C\c1ccc2ccccc2c1 (stereo unspecified)	62 (≈ 178 µM)	62 (≈ 178 µM)	62 (≈ 178 µM)	31 (≈ 89.2 µM)	–
CN1CC(O)=C(C(=O)/C=C/C=C/c2ccccc2[N+](=O)[O-])C1=O	62 (≈ 197 µM)	62 (≈ 197 µM)	62 (≈ 197 µM)	62 (≈ 197 µM)	–
CC(/C=C/C(O)=C1\C(=O)C2CCCN2C1=O)=C\c1ccc2ccccc2c1 (stereo unspecified)	31 (≈ 86.2 µM)	62 (≈ 172 µM)	16 (≈ 44.5 µM)	31 (≈ 86.2 µM)	–
CC(/C=C/C(O)=C1\C(=O)CNC1=O)=C\c1ccc2ccccc2c1	≤ 0.5	≤ 0.5	≤ 0.5	≤ 0.5	MIC [6]: > 100 µg/mL; MIC [7]: > 100 µg/mL; MIC [8]: 6.2 µg/mL (≈ 19.4 µM); MIC [9]: 100 µg/mL (≈ 313 µM); inhibition [5]: 13.1%; MIC [10]: 12.5 µg/mL (≈ 39.1 µM); MIC [11]: 1.56 µg/mL (≈ 4.88 µM); MIC [12]: 0.78 µg/mL (≈ 2.44 µM); MIC [13]: 0.78 µg/mL (≈ 2.44 µM); MIC [14]: 0.78 µg/mL (≈ 2.44 µM); MIC [15]: 12.5 µg/mL (≈ 39.1 µM); MIC [16]: 3.1 µg/mL (≈ 9.71 µM)
CC(/C=C/C(=O)C1=C(O)CN(C)C1=O)=C\c1cccc2ccccc12	< 0.5	2 (≈ 6 µM)	< 0.5	< 0.5	MIC [6]: > 100 µg/mL; MIC [7]: > 100 µg/mL; MIC [8]: 6.2 µg/mL (≈ 18.6 µM); MIC [9]: > 100 µg/mL; MIC [10]: 50 µg/mL (≈ 150 µM); MIC [11]: 3.1 µg/mL (≈ 9.3 µM); MIC [12]: 3.1 µg/mL (≈ 9.3 µM); MIC [13]: 3.1 µg/mL (≈ 9.3 µM); MIC [14]: 3.1 µg/mL (≈ 9.3 µM); MIC [15]: 12.5 µg/mL (≈ 37.5 µM); MIC [16]: 3.1 µg/mL (≈ 9.3 µM)
CC(/C=C/C(=O)C1=C(O)CN(C)C1=O)=C\c1c(O)ccc2ccccc12	31 (≈ 88.7 µM)	31 (≈ 88.7 µM)	16 (≈ 45.8 µM)	16 (≈ 45.8 µM)	–
CC(/C=C/C(=O)C1=C(O)CN(C)C1=O)=C\c1ccc(-c2ccccc2)cc1	8 (≈ 22.3 µM)	125 (≈ 348 µM)	≤ 0.5	31 (≈ 86.2 µM)	–
CC(/C=C/C(=O)C1=C(O)CN(C)C1=O)=C\c1ccccc1	4 (≈ 14.1 µM)	8 (≈ 28.2 µM)	4 (≈ 14.1 µM)	8 (≈ 28.2 µM)	–
CN1CC(O)=C(C(=O)/C=C/C(Cl)=C/c2ccccc2)C1=O	16 (≈ 52.7 µM)	16 (≈ 52.7 µM)	8 (≈ 26.3 µM)	8 (≈ 26.3 µM)	–
CC(/C=C/C(=O)C1=C(O)CN(C)C1=O)=C\C1CCCCO1 (stereo unspecified)	125 (≈ 429 µM)	125 (≈ 429 µM)	125 (≈ 429 µM)	125 (≈ 429 µM)	–
CC(/C=C/C(O)=C1\C(=O)CN(C)C1=O)=C\C(C)C	31 (≈ 124 µM)	62 (≈ 249 µM)	31 (≈ 124 µM)	31 (≈ 124 µM)	–
CC(/C=C/C(O)=C1\C(=O)CNC1=O)=C\c1cccc2ccccc12	1 (≈ 3.13 µM)	1 (≈ 3.13 µM)	1 (≈ 3.13 µM)	1 (≈ 3.13 µM)	MIC [6]: > 100 µg/mL; MIC [7]: 100 µg/mL (≈ 313 µM); MIC [8]: 12.5 µg/mL (≈ 39.1 µM); MIC [9]: 100 µg/mL (≈ 313 µM); MIC [10]: 6.2 µg/mL (≈ 19.4 µM); MIC [11]: 3.1 µg/mL (≈ 9.71 µM); MIC [12]: 3.1 µg/mL (≈ 9.71 µM); MIC [13]: 3.1 µg/mL (≈ 9.71 µM); MIC [14]: 3.1 µg/mL (≈ 9.71 µM); MIC [15]: 12.5 µg/mL (≈ 39.1 µM); MIC [16]: 6.2 µg/mL (≈ 19.4 µM)
